Reference: article PMC11338093 (ESMO Open, 2024)

Columns and labels:
[1] = tested on: subjects with advanced solid tumors; assay: APG-1387 monotherapy phase I trial: safety; assay type: in vivo, human
In short: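 3+3 escalation of 0.3, 0.6, 4.0, 7.0, 12, 20, 30 and 45 mg, given as 30-min i.v. infusion on D1/8/15 with a 1-week rest per 28-day cycle. Safety was monitored by vitals, examination, haematology, biochemistry, thyroid, coagulation and ECG. AEs were graded by CTCAE 4.0 from consent to 90 days after last dose. DLTs were predefined drug-related grade ≥3–4 toxicities in cycle 1. MTD was the level below that with DLTs in ≥2 of 6 subjects.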

advanced solid tumors = assay: APG-1387 monotherapy phase I trial: antitumor activity; assay type: in vivo, human
[2] = APG-1387 monotherapy phase I trial: plasma pharmacokinetics; assay type: in vivo, human
[3] = tested on: IFN-γ, IL-12/IL-23p40, IL-5, and IL-6; assay: Combination trial: plasma cytokines; assay type: in vivo, human; conditions: 4 and 24 h after APG-1387 dosing, 16 subjects
In short: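 Combination regimen: toripalimab 240 mg i.v. Q3W with the test compound i.v. weekly on D1/8 or D1/8/15. Plasma was collected on C1D1 pre-dose, at 4 and 24 h after the first test compound dose, and on C2D1 and C3D1 before toripalimab. Cytokines were measured by Meso Scale Discovery assay. Post-dose IFN-γ, IL-12, IL-5 and IL-6 were normalised to each subject's baseline.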

[4] = tested on: NK cell (CD3, −CD16+, and CD56+) populations; assay: Combination trial: peripheral blood lymphocyte subsets by flow cytometry; assay type: in vivo, human
In short: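 Combination regimen: toripalimab 240 mg i.v. Q3W plus test compound i.v., either 20–30 mg on D1/8 (3+3 stage) or 45 mg on D1/8/15 (second stage). Peripheral blood (3 ml) was drawn on C1D1, C2D1, C3D1 and at end of treatment. Lymphocyte subsets were analysed by flow cytometry. Post-dose cell proportions were divided by each subject's baseline.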

[5] = tested on: patients with advanced solid tumors; conditions: cited from earlier work
[6] = tested on: adults with refractory solid tumors or lymphoma; conditions: monotherapy phase I trial; cited from earlier work
[7] = 28 participants, 30- and 45-mg groups

With `CN[C@@H](C)C(=O)N[C@H]1CN(S(=O)(=O)c2cccc(S(=O)(=O)N3CC[C@H]4CC[C@@H](C(=O)NC(c5ccccc5)c5ccccc5)N4C(=O)[C@@H](NC(=O)[C@H](C)NC)C3)c2)CC[C@H]2CC[C@@H](C(=O)NC(c3ccccc3)c3ccccc3)N2C1=O` [APG-1387] the “Dose-limiting toxicities (DLT)” value ([1]; 0.3-45 mg i.v. D1/8/15 of 28-day cycle, 28 subjects) was “no DLT occurred”, the “Subjects with TRAEs” value ([1]; 28 participants) was 21.4% and the TRAE pruritus ([1]; 28 participants, 20-mg group) was 3.6%. For the same molecule, the “TRAE elevated ALT” value [1, 7] was 7.1%, the “TRAE elevated AST” value [1, 7] was 7.1% and the TRAE asthenia ([1]; 28 participants, 45-mg group) was 3.6%. For the same molecule, the TRAE facial-nerve disorder ([1]; 28 participants, all in 45-mg group) was 10.7%, the “Participants with grade ≥3 TRAE (ALT elevation)” value ([1]; 28 subjects) was 3.6% and the “Any TRAE, All grade” value ([1]; all doses, n = 28) was 6 (21·4) n (%). The “Any TRAE, Grade ≥3” value ([1]; all doses, n = 28) was 1 (3·6) n (%), the “TRAE Alanine aminotransferase elevation, All grade” value ([1]; all doses, n = 28) was 2 (7·1) n (%) and the “TRAE Alanine aminotransferase elevation, Grade ≥3” value ([1]; all doses, n = 28) was 1 (3·6) n (%). For the same molecule, the “TRAE Amylase elevation, All grade” value ([1]; all doses, n = 28) was 0 (0) n (%), the “TRAE Amylase elevation, Grade ≥3” value ([1]; all doses, n = 28) was 0 (0) n (%) and the “TRAE Aspartate aminotransferase elevation, All grade” value ([1]; all doses, n = 28) was 2 (7·1) n (%). The “TRAE Aspartate aminotransferase elevation, Grade ≥3” value ([1]; all doses, n = 28) was 0 (0) n (%), the “TRAE Asthenia, All grade” value ([1]; all doses, n = 28) was 1 (3·6) n (%) and the “TRAE Asthenia, Grade ≥3” value ([1]; all doses, n = 28) was 0 (0) n (%). For the same molecule, the “TRAE Blood creatinine elevation, All grade” value ([1]; all doses, n = 28) was 0 (0) n (%), the “TRAE Blood creatinine elevation, Grade ≥3” value ([1]; all doses, n = 28) was 0 (0) n (%) and the “TRAE Decreased appetite, All grade” value ([1]; all doses, n = 28) was 0 (0) n (%). For the same molecule, the “TRAE Decreased appetite, Grade ≥3” value ([1]; all doses, n = 28) was 0 (0) n (%), the “TRAE Facial-nerve disorder, All grade” value ([1]; all doses, n = 28) was 3 (10·7) n (%) and the “TRAE Facial-nerve disorder, Grade ≥3” value ([1]; all doses, n = 28) was 0 (0) n (%). The “TRAE Headache, All grade” value ([1]; all doses, n = 28) was 0 (0) n (%), the “TRAE Headache, Grade ≥3” value ([1]; all doses, n = 28) was 0 (0) n (%) and the “TRAE Hypoesthesia, All grade” value ([1]; all doses, n = 28) was 0 (0) n (%). For the same molecule, the “TRAE Hypoesthesia, Grade ≥3” value ([1]; all doses, n = 28) was 0 (0) n (%), the “TRAE Hypogeusia, All grade” value ([1]; all doses, n = 28) was 0 (0) n (%) and the “TRAE Hypogeusia, Grade ≥3” value ([1]; all doses, n = 28) was 0 (0) n (%). For the same molecule, the “TRAE Hypothyroidism, All grade” value ([1]; all doses, n = 28) was 0 (0) n (%), the “TRAE Hypothyroidism, Grade ≥3” value ([1]; all doses, n = 28) was 0 (0) n (%) and the “TRAE Immune-mediated pancreatitis, All grade” value ([1]; all doses, n = 28) was 0 (0) n (%). The “TRAE Immune-mediated pancreatitis, Grade ≥3” value ([1]; all doses, n = 28) was 0 (0) n (%), the “TRAE Infusion site reaction, All grade” value ([1]; all doses, n = 28) was 0 (0) n (%) and the “TRAE Infusion site reaction, Grade ≥3” value ([1]; all doses, n = 28) was 0 (0) n (%). For the same molecule, the “TRAE Leukopenia, All grade” value ([1]; all doses, n = 28) was 0 (0) n (%), the “TRAE Leukopenia, Grade ≥3” value ([1]; all doses, n = 28) was 0 (0) n (%) and the “TRAE Lipase elevation, All grade” value ([1]; all doses, n = 28) was 0 (0) n (%). The “TRAE Lipase elevation, Grade ≥3” value ([1]; all doses, n = 28) was 0 (0) n (%), the “TRAE Platelet count decrease, All grade” value ([1]; all doses, n = 28) was 0 (0) n (%) and the “TRAE Platelet count decrease, Grade ≥3” value ([1]; all doses, n = 28) was 0 (0) n (%). The “TRAE Pruritus, All grade” value ([1]; all doses, n = 28) was 1 (3·6) n (%), the “TRAE Pruritus, Grade ≥3” value ([1]; all doses, n = 28) was 0 (0) n (%) and the “TRAE Rash, All grade” value ([1]; all doses, n = 28) was 0 (0) n (%). The “TRAE Rash, Grade ≥3” value ([1]; all doses, n = 28) was 0 (0) n (%), the “Maximum tolerated dose (MTD)” value ([1]; doses up to 45 mg) was “not reached” and the “Subjects with treatment-emergent adverse events” value ([1]; safety population, 28 participants) was 89.3%. The “Disease control rate (DCR)” value (advanced solid tumors; 23 participants) was 21.7%, the “Best overall response: Complete response” value (advanced solid tumors; n 23) was 0 (0) n (%) and the “Best overall response: Partial response” value (advanced solid tumors; n 23) was 0 (0) n (%). For the same molecule, the “Best overall response: Progressive disease” value (advanced solid tumors; n 23) was 18 (78·3) n (%), the “Best overall response: Stable disease” value (advanced solid tumors; n 23) was 5 (21·7) n (%) and the Disease control rate (advanced solid tumors; n 23) was 5 (21·7) n (%). The Objective response rate (advanced solid tumors; n 23) was 0 (0) n (%), the “Duration of SD with tumor reduction” value (advanced solid tumors; one individual with CRC, 20-mg group) was 16 weeks and the “Increase of Cmax and AUC0-t with dose” value ([2]; 0.3-45 mg) was “approximately dose-proportional”. For the same molecule, the “Accumulation after multiple dosing” value ([2]; QW dosing schedule) was “No significant accumulation”, the “Mean rate of clearance” value ([2]; range across doses) was 15.9 to 60.7 L/h and the “Mean steady-state volume of distribution (Vss)” value ([2]; range across doses) was 10.1 to 60.1 L. The Mean terminal half-life ([2]; range across doses) was 44.5 to 672 min, the “Median time to maximum plasma concentration (Cmax)” value ([2]; range across doses, QW i.v. infusion 30 min) was 0.25 to 0.50 h and the “Plasma levels of IFN-γ, IL-12/IL-23p40, IL-5, and IL-6” value [3] was “significantly increased”. The “NK cell populations in peripheral blood” value ([4]; 45-mg dose of APG-1387, combination trial) was “increased” and the “NK cell populations in peripheral blood” value ([4]; low doses of APG-1387, combination trial) was “did not change significantly”.

In the case of `CN[C@@H](C)C(=O)N[C@H](C(=O)N1CCC[C@H]1c1nc(C(=O)c2ccc(F)cc2)cs1)C1CCCCC1` [LCL161], the “Cytokine release syndrome (CRS)” value ([5]; high doses of 1800, 2100, and 3000 mg) is listed as “grade 3-4 cytokine release syndrome”, the “CR or PR” value ([5]; monotherapy phase I trial) is listed as “no participant had a CR or PR” and the “Subjects with best response of SD” value ([5]; monotherapy phase I trial) is listed as 19%.

For `CC[C@H](NC(=O)[C@H](C)NC)C(=O)N1C[C@@H](O)C[C@H]1Cc1c(-c2[nH]c3cc(F)ccc3c2C[C@@H]2C[C@H](O)CN2C(=O)[C@H](CC)NC(=O)[C@H](C)NC)[nH]c2cc(F)ccc12` [birinapant], the “CR or PR” value [6] is given as “no participant had a CR or PR” and the “Subjects with best response of SD” value [6] is given as 28%.
